RAM inhibit – inhibitors of the yeast RAM network, primary screen, dse1pr::URA3 reporter, 5-FOA selection; inhibition, % at 50 µM; S. cerevisiae dse1pr::URA3 reporter, 5-FOA growth OD615, 2 d; analog-sensitive cbk1-as2 kinase mutant strain; 190,000 tested, 1.8% active;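 active = inhibition above a set limit, 3 SD over mean compound inhibition, cut at about 8.4% in these data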;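 also: inhibition rescues growth on 5-FOA so higher OD means more RAM inhibition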
ABCB1 inh – ABCB1 efflux pump inhibitors, primary screen, cell-based, multiplex, flow cytometry, ABCG2 counter-screen | ATP-dependent translocase ABCB1 (Homo sapiens), P08183 | CCRF-Adr cells, JC-1 efflux | inhibition, % at 6.6 µM | 190,000 tested, 0.067% active | AID 1326, 2008; in the data active = inhibition above about 40%;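 also: higher value means more JC-1 retained so stronger ABCB1 efflux block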
WT yeast gro inh – growth inhibition of WT strain, primary screen, mitochondrial fusion inhibitor project, WT and mutant strains, chemical genetic. mitochondrial fusion phenotypic screen. inhibition, % at 10 µM. 190,000 tested, 2.1% active. AID 1362, 2008; in the data active = inhibition above about 58%; tested in S. cerevisiae
ABCG2 inh – ABCG2 efflux pump inhibitors, primary screen, multiplex with ABCB1, IgMXP3 cells, flow cytometry; 190,000 tested, 0.1% active; Broad substrate specificity ATP-binding cassette transporter ABCG2 (Homo sapiens), Q9UNQ0; AID 1325, 2008; inhibition, % at 6.6 µM; JC-1 efflux;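 active = inhibition above 80%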
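Test system: IgMXP3 cells (ABCG2) mixed with DDAO far-red-labelled CCRF-Adr cells (ABCB1). Reagent: JC-1 transporter substrate. Compound dosing: single test compound dose, 6.6 µM final. Times: 10 min compound exposure, 25 °C. Detection: flow cytometry of retained JC-1 fluorescence. Read-out basis: efflux inhibition in percent versus controls. Controls: nicardipine and DMSO wells.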
Lmaj promast – Leishmania major promastigote growth inhibition, primary screen; Leishmania major promastigotes, resazurin fluorescence viability; inhibition, % at 10 µM; 200,000 tested, 9% active; in the data active = inhibition above about 50%;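 also: promastigotes grown with compound for 44 hours at 28 °C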
Of the large screens only hits and unclear results are named; the others gave an inactive call. Shown are actives, neighbours in structure and some others; about 12% of the full set was active somewhere.

CC(NC(=O)/C(=C\c1ccco1)NC(=O)c1ccccc1Br)C(=O)O (centres undefined)	none
COc1ccc(C2C(C#N)=C(N)OC3=C2C(=O)CC(C)(C)C3)cc1Cn1cc([N+](=O)[O-])cn1 (centres undefined)	none
COc1ccc(S(=O)(=O)N2CCC(C(=O)Nc3ccc4c(c3)OCCO4)CC2)cc1OC	RAM inhibit 11
Cc1c(Cl)cnc(NC(=O)CSc2nncs2)c1Cl	none
O=C(OC1CCCCC1)c1ccc(NC(=O)c2ccco2)cc1	WT yeast gro inh 71.2, Lmaj promast 75.2
O=C(Nc1ccc(-c2nc3ccccc3[nH]2)cc1)c1ccc(N2C(=O)CCC2=O)cc1	RAM inhibit 9.1, Lmaj promast 50
Cc1ccccc1Nc1nc(N)nc(CSc2nc3ccccc3s2)n1	none
Cc1cc(C(=O)COC(=O)Cn2cnc3c2c(=O)n(C)c(=O)n3C)c(C)n1C	none
CC(C(=O)Nc1cccc([N+](=O)[O-])c1)n1nnc2ccccc21 (centres undefined)	none
Cc1ccccc1Nc1nc(N)nc(CSc2ccc(F)cc2)n1	none
O=C(O)c1cccc(Oc2ccc([N+](=O)[O-])cc2)c1	Lmaj promast 58.5 (no result: ABCB1 inh, ABCG2 inh)
C=CCn1c(SCC(=O)Nc2ncc(Cc3cc(Cl)ccc3Cl)s2)nnc1-c1ccncc1	none
O=C(NC(=S)Nc1nc2ccccc2s1)c1ccco1	RAM inhibit 8.8
CCOC(=O)C1(CCCc2ccccc2)CCN(Cc2ccn[nH]2)CC1	none
CC(OC(=O)CCN1C(=O)c2cccc([N+](=O)[O-])c2C1=O)C(=O)Nc1cc(Cl)cc(Cl)c1 (centres undefined)	Lmaj promast 54.0
COc1cc2c(cc1NC(=O)COc1ccccc1OC)oc1ccccc12	none
Fc1ccc(NCc2cccnc2)cc1	Lmaj promast 82.5
CC(C)c1ccc(N(CC(=O)Nc2ccc(S(=O)(=O)N3CCOCC3)cc2)S(C)(=O)=O)cc1	Lmaj promast 89.9
Cc1ccc(N(CC(O)CN2CCCCC2)S(=O)(=O)c2ccccc2[N+](=O)[O-])cc1 (centres undefined)	Lmaj promast 99.0
CC(C)NCCOCCOc1ccc(Cl)cc1Br	Lmaj promast 95
Fc1ccc(NC(=S)N2CCN(C/C=C/c3ccccc3)CC2)c(F)c1	Lmaj promast 81
Cc1ccc2nc(-c3ccc(NC(=O)c4ccco4)cc3)[nH]c2c1	none
CC(=O)c1c(C(C)=O)c(C)n(-c2cccc([N+](=O)[O-])c2)c1C	none
CCCCn1c(SCC(=O)Nc2ccc3c(c2)CCC3)nc2ccccc2c1=O	Lmaj promast 69
Cc1cc(C)c2c(=O)n(CC(=O)N3CCC(Cc4ccccc4)CC3)sc2n1	Lmaj promast 78
COc1c(C)cc(C(=O)C2CCCN(Cc3ccc(Oc4ncccn4)cc3)C2)cc1C (centres undefined)	Lmaj promast 82.1
COc1cccc(NC(=O)N(CCCN2CCOCC2)C(C)c2cc3ccccc3o2)c1 (centres undefined)	Lmaj promast 99 (no result: WT yeast gro inh)
CCOC(=O)c1ccc(N2C(=O)c3n[nH]c(C)c3C2c2cccnc2)cc1 (centres undefined)	none
NC(=O)COC(=O)CC12CC3CC(CC(Br)(C3)C1)C2	none
CCNC(=O)/C(C#N)=C/c1c(N2CCN(Cc3ccc4c(c3)OCO4)CC2)nc2c(C)cccn2c1=O	Lmaj promast 55.5
CN1CCC(N(C)C(=S)Nc2ccc(SC(F)F)cc2)CC1	Lmaj promast 76.1
CCOCCOCN(C#N)c1nc(OC)nc(N(C)C)n1	none
C/C(=N/NC(=O)c1cc2ccccc2cc1O)C1C(=O)c2ccccc2C1=O	Lmaj promast 81.2
CN=c1sc2ccccc2n1CC(O)COc1ccccc1 (centres undefined)	none
CCc1cc2c3c(c1)C1(C(=O)N3C(C)(C)C=C2C)C(C#N)=C(N)Oc2[nH]c(=O)[nH]c(=O)c21 (centres undefined)	none
Cc1ccc(C(c2nnnn2C2CCCC2)N2c3ccccc3CC2C)cc1 (centres undefined)	none
CC1=C(NCCc2ccccc2)CCC1=O	Lmaj promast 64
COc1c2ccoc2nc2c(OC)c(OCC(OC(C)=O)C(C)(C)O)ccc12 (centres undefined)	none
O=C(Nc1ccc(-c2nc3ccc(NC(=O)c4cccs4)cc3[nH]2)cc1)c1cccs1	none
Cc1ccc(OCC(=O)NNC(=O)c2ccoc2C)c(Br)c1	Lmaj promast 72.3
CC(C)C(=O)Nc1ccc(C(=O)NNC(=O)CCCOc2ccc(Cl)cc2Cl)cc1	WT yeast gro inh 79
COc1ccc(NC(=O)C2CCC(C(C)(C)C)CC2)cc1S(=O)(=O)N1CCCCC1 (centres undefined)	Lmaj promast 99
O=C(CNC(=O)C12CC3CC(CC(C3)C1)C2)N1CCN(S(=O)(=O)/C=C/c2ccccc2)CC1	none
O=C(CC(SCCO)c1ccc(F)cc1)c1ccco1 (centres undefined)	Lmaj promast 83.7
COc1ccc(-c2cc(C(F)(F)F)n3nc(C(=O)NCCCn4ccnc4)cc3n2)cc1	Lmaj promast 90.4
CCN(CC)S(=O)(=O)c1ccc(/C=C/C(=O)OCC(=O)N(C)C)cc1	none
Cc1onc(-c2ccccc2)c1C(=O)Nc1nnc(COc2ccc(Cl)cc2)s1	WT yeast gro inh 63
CCOc1ncccc1C(=O)Nc1cccc(Cl)c1Cl	none
COC(=O)c1ccc(CSc2nnc(-c3ccncc3)n2Cc2ccccc2)o1	Lmaj promast 76.3
CCOC(=O)C1CCCN(C(=O)c2cc3c(C)nc4ccccc4c3o2)C1 (centres undefined)	Lmaj promast 77
O=C(CCN1CCN(c2ccccc2F)CC1)Nc1ccccc1F	none
Cc1ccc2cccc(S(=O)(=O)N3CCCc4ccccc43)c2n1	none
Cc1[nH]n2c(=O)c3c(nc2c1-c1ccc(Cl)cc1)CCC3	Lmaj promast 99
Cc1cc(C)cc(-n2cc(C(=O)O)c(=O)cc2C)c1	none
Cc1ccc(NC(=S)N2CCN(Cc3ccc4c(c3)OCO4)CC2)c(C)c1	Lmaj promast 89 (no result: RAM inhibit, ABCB1 inh, WT yeast gro inh, ABCG2 inh)
O=C(COC(=O)c1ccccn1)Nc1cccc(Cl)c1Cl	WT yeast gro inh 97
CCN(CC)c1cc(C)c2cc(NC(=O)c3cccs3)ccc2n1	none
CC(Oc1ccc(C#N)cc1)C(=O)c1ccc(F)c(F)c1 (centres undefined)	none
COc1ccc(OC)c(S(=O)(=O)N2CCC(C(=O)Nc3cccc(C)c3)CC2)c1	Lmaj promast 100
CCC(C)NCC(O)(c1ccc(Cl)cc1)c1ccc(Cl)cc1 (centres undefined)	none
Cc1c(Cc2c(Cl)cccc2Cl)c(=O)ccn1C(C)c1ccccc1 (centres undefined)	none
O=C(Oc1cc(Cl)ccc1Cl)c1ccc(N2CCOCC2)c([N+](=O)[O-])c1	none
